These results are taken from paper PMC4148159 (Journal of Medicinal Chemistry, 2014).

Assay [1] has as its system Vector control cells (DKO MEF, RH7777, CHO, B103). The experiment in a line: Fura-2AM Ca2+ mobilization in empty vector control cells. Type of assay: cell-based. As to conditions: read-out: vector EC50. The method, boiled down:
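Cells were loaded with Fura-2AM, and transient Ca2+ mobilization was read as fluorescence on a robotic plate reader. Receptor-expressing lines were CHO (LPA4), DKO MEF (LPA2), RH7777 (LPA1/3) and B103 (LPA5). Vector controls were the same lines transduced with empty vector. […] Values are means of three assays.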
For orientation: Calcium flux is commonly read through the fluorescence of an indicator in the cells.

Another assay deals with LPA2 (Homo sapiens, UniProt Q9HBW0). The experiment in a line: Fura-2AM Ca2+ mobilization, agonist mode, LPA2 DKO MEF cells. The following applies: for LPA2 agonist activity (in words): Ca2+ mobilization, SAR discussion. Type of assay: cell-based.
LPA2, sequence (Q9HBW0 whole entry): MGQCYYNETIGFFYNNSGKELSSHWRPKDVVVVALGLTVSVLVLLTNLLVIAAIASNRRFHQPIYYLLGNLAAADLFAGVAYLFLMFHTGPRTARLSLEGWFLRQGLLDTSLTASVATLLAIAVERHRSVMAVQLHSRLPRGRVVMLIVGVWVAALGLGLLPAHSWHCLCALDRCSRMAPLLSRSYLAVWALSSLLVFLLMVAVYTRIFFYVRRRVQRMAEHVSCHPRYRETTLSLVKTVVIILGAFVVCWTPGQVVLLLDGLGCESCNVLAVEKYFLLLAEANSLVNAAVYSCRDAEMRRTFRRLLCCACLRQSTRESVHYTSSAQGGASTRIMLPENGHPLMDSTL
The subject of assay [2] is radiation-induced apoptosis. The following applies: mice suffering from the acute hematopoietic radiation syndrome; cited from earlier work.
Another assay deals with apoptosis. The following applies: cell-based models of apoptosis; cited from earlier work.
Assay [3] concerns the target T1, LPA5 (Homo sapiens, UniProt Q9H1C0). The assay is described as follows: Ca2+ mobilization antagonist screen against LPA 18:1, LPA5. The class given is cell-based. The following applies: coapplied with LPA 18:1.
The target of assay [4] is T2, LPA3 (Homo sapiens, UniProt Q9UBY5).
T2 sequence (Q9UBY5 1-353): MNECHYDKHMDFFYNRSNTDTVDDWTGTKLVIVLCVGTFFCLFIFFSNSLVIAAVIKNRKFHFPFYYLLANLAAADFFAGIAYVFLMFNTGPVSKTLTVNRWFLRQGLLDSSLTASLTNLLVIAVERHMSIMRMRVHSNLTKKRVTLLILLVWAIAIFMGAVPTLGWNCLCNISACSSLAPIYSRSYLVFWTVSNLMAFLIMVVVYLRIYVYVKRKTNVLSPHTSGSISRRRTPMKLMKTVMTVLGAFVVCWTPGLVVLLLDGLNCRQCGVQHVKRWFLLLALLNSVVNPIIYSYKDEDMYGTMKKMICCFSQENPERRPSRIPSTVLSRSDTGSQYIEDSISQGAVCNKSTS
The experiment in a line: Ca2+ mobilization antagonist screen against LPA 18:1, LPA3. The class given is cell-based.

Assay [5] concerns the target T3, LPA4 (Mus musculus, UniProt Q8BLG2). The assay is described as follows: Ca2+ mobilization antagonist screen against LPA 18:1, LPA4. The class given is cell-based, human. The following applies: coapplied with LPA 18:1.
The target of a further assay is LPA1 (Homo sapiens, UniProt Q92633). The experiment in a line: Ca2+ mobilization antagonist screen against LPA 18:1, LPA1. Type of assay: cell-based. As to conditions: coapplied with LPA 18:1.
LPA1, sequence (Q92633 whole entry): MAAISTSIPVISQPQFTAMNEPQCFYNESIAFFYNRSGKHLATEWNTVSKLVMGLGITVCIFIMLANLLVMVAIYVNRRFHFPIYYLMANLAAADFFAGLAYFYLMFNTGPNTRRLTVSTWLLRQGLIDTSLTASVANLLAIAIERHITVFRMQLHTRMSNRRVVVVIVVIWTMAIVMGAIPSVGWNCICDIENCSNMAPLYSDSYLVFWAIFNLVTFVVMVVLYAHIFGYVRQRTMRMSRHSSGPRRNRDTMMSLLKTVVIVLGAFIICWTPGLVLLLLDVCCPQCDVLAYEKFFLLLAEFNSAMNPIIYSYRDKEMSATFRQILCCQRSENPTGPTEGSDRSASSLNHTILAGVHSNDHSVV
The target of assay [6] is T1, LPA5. The experiment in a line: Fura-2AM Ca2+ mobilization, agonist mode, LPA5 B103 cells. The following applies: B103, read-out: LPA5 Emax. The class given is cell-based.
Assay [7] concerns the target T3, LPA4. The experiment in a line: Fura-2AM Ca2+ mobilization, agonist mode, LPA4 CHO cells. As to conditions: read-out: LPA4 Emax. Type of assay: cell-based, human.
Assay [8] has as its target T2, LPA3. The assay is described as follows: Fura-2AM Ca2+ mobilization, agonist mode, LPA3-expressing cells. As to conditions: read-out: LPA3 Emax. The class given is cell-based.

T1 sequence (Q9H1C0 whole entry): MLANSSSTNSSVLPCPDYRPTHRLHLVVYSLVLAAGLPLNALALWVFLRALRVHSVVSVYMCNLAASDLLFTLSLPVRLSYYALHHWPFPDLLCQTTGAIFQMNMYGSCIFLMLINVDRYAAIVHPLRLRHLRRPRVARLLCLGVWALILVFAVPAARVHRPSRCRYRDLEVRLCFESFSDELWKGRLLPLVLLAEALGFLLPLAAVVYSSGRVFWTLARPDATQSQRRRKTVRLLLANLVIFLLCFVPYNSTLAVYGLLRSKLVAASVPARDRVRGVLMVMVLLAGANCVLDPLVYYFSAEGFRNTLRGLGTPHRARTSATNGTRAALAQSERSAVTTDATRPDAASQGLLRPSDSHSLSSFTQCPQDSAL
T3 sequence (Q8BLG2 whole entry): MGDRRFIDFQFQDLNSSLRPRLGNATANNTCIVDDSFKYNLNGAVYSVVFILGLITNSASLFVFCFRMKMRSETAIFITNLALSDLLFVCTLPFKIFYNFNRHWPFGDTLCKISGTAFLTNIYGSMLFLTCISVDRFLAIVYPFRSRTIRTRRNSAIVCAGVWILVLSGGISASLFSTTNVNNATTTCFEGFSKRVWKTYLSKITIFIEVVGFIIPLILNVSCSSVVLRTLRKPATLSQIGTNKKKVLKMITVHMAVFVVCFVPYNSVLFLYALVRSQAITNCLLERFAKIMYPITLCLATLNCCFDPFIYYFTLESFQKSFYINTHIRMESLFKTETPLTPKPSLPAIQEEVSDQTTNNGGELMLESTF

The EC50 is the concentration that produces a half-maximal response. As for `COc1ccc(C(=O)O)c(S(=O)(=O)NCCCCN2C(=O)c3cccc4cccc(c34)C2=O)c1` [Compound 8a], the concentration for a half-maximal effect (EC50) in assay [1] was > 10 µM. At LPA2, the “LPA2 agonist activity (in words)” value was “very weak agonist activity”.
On the same counts, the results for `O=C(O)c1ccc(S(=O)(=O)NCCCCN2C(=O)c3cccc4cccc(c34)C2=O)cc1` [Compound 11b] are > 10 µM and “abolished the activity at LPA2”.
As for `O=C(O)c1ccccc1S(=O)(=O)NCCCCN1C(=O)c2ccccc2C1=O` [Compound 7a, 2-[4-(1,3-Dioxo-1,3-dihydroisoindol-2-yl)butylsulfamoyl]benzoic acid], the 50% effective concentration (EC50) (in assay [1]; at LPA2) was > 10 µM throughout.
Consider `O=C(O)c1cc(Br)ccc1S(=O)(=O)NCCCCN1C(=O)c2cccc3cccc(c23)C1=O` [Compound 8c], for which, in assay [1], the EC50 was > 10 µM.
On the same count and under the same terms, the value for `O=C(O)c1ccccc1S(=O)(=O)NCCCCCN1C(=O)c2cccc3cccc(c23)C1=O` [Compound 6] was > 10 µM; that for `O=C(O)c1ccccc1S(=O)(=O)NCCCCN1C(=O)c2cccc3cccc(c23)C1=O` [Compound 5] was > 10 µM.
As for `O=C(O)c1ccc(Br)cc1S(=O)(=O)NCCCCN1C(=O)c2cccc3cccc(c23)C1=O` [Compound 8b], the EC50 in assay [1] is > 10 µM. For the same compound, the “LPA2 agonist activity (in words)” value on LPA2 is recorded as “more potent than compound 4”.
On to `O=C(O)c1ccccc1SCCCN1C(=O)c2cccc3cccc(c23)C1=O` [GRI-977143], for which, in [2], the “efficacy against radiation-induced apoptosis” value is given as “modestly efficacious”. For the same compound, in assay [1], the 50% effective concentration (EC50) was > 10 µM. Moreover, the antiapoptotic efficacy result with apoptosis is given as “showed antiapoptotic efficacy”.
On to `O=C(O)c1cc(F)ccc1S(=O)(=O)NCCCCN1C(=O)c2cccc3cccc(c23)C1=O` [Compound 11c], for which, in assay [1], the 50% effective concentration (EC50) was > 10 µM.
By IC50 is commonly meant the concentration that gives 50% inhibition. The low end stands for higher potency, the high end for lower potency. `O=C(O)c1ccccc1S(=O)(=O)NCCCN1C(=O)c2cccc3cccc(c23)C1=O` [Compound 4, 2-(N-(3-(1,3-dioxo-1H-benzo[de]isoquinolin-2(3H)-yl)propyl)sulfamoyl)benzoic acid]: the “LPA5 inhibition (antagonist activity)” value on LPA5 [3] was “without activating or inhibiting”. For the same compound, the 50% inhibitory concentration (IC50) against LPA3 [4] is > 10 µM. The EC50 in [1] is > 10 µM; on LPA2, ~2 µM. The “LPA4 inhibition (antagonist activity)” value at LPA4 [5] is on record as “without activating or inhibiting”. For the same compound, the “LPA1 inhibition (antagonist activity)” value on LPA1 was “without activating or inhibiting”.
With `O=C1C(=O)N(CCCCNS(=O)(=O)c2ccccc2C(=O)O)c2ccccc21` [Compound 7b, 2-(N-(4-(2,3-dioxoindolin-1-yl)butyl)sulfamoyl)benzoic acid], the EC50 (in [1]; on LPA2) was > 10 µM in each case.
For the compound `O=C(O)c1cc(Cl)ccc1S(=O)(=O)NCCCCN1C(=O)c2cccc3cccc(c23)C1=O` [Compound 11d, 5-chloro-2-(N-(4-(1,3-dioxo-1H-benzo[de]isoquinolin-2(3H)-yl)butyl)sulfamoyl)benzoic acid], in [1], the concentration for a half-maximal effect (EC50) was > 10 µM.
With `O=C(O)c1ccc(C(=O)O)c(S(=O)(=O)NCCCCN2C(=O)c3cccc4cccc(c34)C2=O)c1` [Compound 10, 2-(N-(4-(1,3-dioxo-1H-benzo[de]isoquinolin-2(3H)-yl)butyl)sulfamoyl)terephthalic acid], the EC50 in assay [1] was > 10 µM. In addition, the “LPA2 agonist activity (in words)” value at LPA2 is reported as “considerably less potent than the compound 9”.
As usually defined, the Emax is the size of the effect at its maximum, as opposed to the concentration needed. As for `CCCCCCCC/C=C\CCCCCCCC(=O)OC[C@@H](O)COP(=O)(O)O` [LPA 18:1, 1-acyl-2-hydroxy-sn-3-glycerophosphate], the Emax worked out at 100% at LPA5 [6]; 100% at LPA4 [7]; 100% on LPA3 [8]; 100% at LPA2 (MEF, read-out: LPA2 Emax). In addition, in assay [1], the concentration for a half-maximal effect (EC50) is > 10 µM.
Turning to `O=C(O)c1ccc2c(c1)S(=O)(=O)N(CCCCN1C(=O)c3cccc4cccc(c34)C1=O)C2=O` [Compound 9, 2-(4-(1,3-dioxo-1H-benzo[de]isoquinolin-2(3H)-yl)butyl)-3-oxo-2,3-dihydrobenzo[d]isothiazole-6-carboxylic acid 1,1-dioxide], the 50% effective concentration (EC50) in assay [1] is > 10 µM.
Turning to `O=C(O)c1cccc(S(=O)(=O)NCCCCN2C(=O)c3cccc4cccc(c34)C2=O)c1` [Compound 11a], in assay [1], the EC50 was > 10 µM. Also, the “LPA2 agonist activity (in words)” value at LPA2 is “abolished the activity at LPA2”.
